“And” between values parts separate entries of the source, which are not always exact repeats. Identical values can stand only once. “Also recorded” adds a separate entry of the source.
How the values were obtained:
[1] = molecular target: HIV-1 RT-associated RNase H (Human immunodeficiency virus type 1 group M subtype B, UniProt P04585); experiment: RNase H activity on fluorescent RNA/DNA hybrid, HIV-1 RT; format: biochemical; conditions: for IC50: IC50 HIV-1 RT; for IC50 / IC50 HIV-1 RT: RNase H activity, triplicate assays
Procedure, shortened: (§1)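 RNase H cleavage of a fluorescent RNA/DNA hybrid was measured with recombinant E. coli-expressed RT (wild-type p66/p51 for HIV-1; same expression system for HIV-2). Test compound, from a 20 mM DMSO stock, was tested in 2-fold dilutions from 100 μM to […]. Fluorescence was read every 40 s over 30 min. Rates came from the linear portion of the curves, and dose–response curves were fitted. Assays were run in triplicate.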

[2] = molecular target: HIV-2 RT-associated RNase H (Human immunodeficiency virus type 2 subtype A, UniProt P04584); experiment: RNase H activity on fluorescent RNA/DNA hybrid, HIV-2 RT; format: biochemical; conditions: for IC50 HIV-2 RT: RNase H activity, triplicate assays
Procedure, shortened: as §1

E.coli RNase HI = molecular target: T1, E.coli RNase HI (Escherichia coli, UniProt P0A7Y4); experiment: RNase H activity on fluorescent RNA/DNA hybrid, E.coli RNase H; format: biochemical; conditions: for IC50: IC50 E.c. Rnase H
T1 sequence (P0A7Y4 1-155): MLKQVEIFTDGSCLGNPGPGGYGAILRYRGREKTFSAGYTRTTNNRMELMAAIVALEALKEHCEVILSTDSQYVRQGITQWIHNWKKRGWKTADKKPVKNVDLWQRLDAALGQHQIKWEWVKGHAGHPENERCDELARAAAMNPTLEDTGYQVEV

human RNase H = molecular target: T2, human RNase H (Homo sapiens, UniProt O60930); experiment: RNase H activity on fluorescent RNA/DNA hybrid, human RNase H; format: biochemical
T2 sequence (O60930 1-286): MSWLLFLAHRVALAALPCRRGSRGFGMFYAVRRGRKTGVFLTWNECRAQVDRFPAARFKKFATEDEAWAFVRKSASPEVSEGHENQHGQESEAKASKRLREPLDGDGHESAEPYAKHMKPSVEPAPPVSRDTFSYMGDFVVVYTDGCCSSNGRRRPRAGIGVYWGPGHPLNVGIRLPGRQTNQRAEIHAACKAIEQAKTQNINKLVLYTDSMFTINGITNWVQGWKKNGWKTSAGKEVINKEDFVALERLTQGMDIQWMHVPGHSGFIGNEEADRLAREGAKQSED

12mer RNA/DNA hybrid = experiment: Surface plasmon resonance binding to immobilized RNA/DNA hybrid; conditions: SPR; for binding to RNA/DNA hybrid substrate: concentration range of 50 nM–10 mM
[3] = molecular target: HIV-1 RT RNase H activity (Human immunodeficiency virus type 1 group M subtype B, UniProt P04585); experiment: HIV-1 RT-catalyzed polypurine tract; format: biochemical; conditions: single concentration of 50 μM
Procedure, shortened: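 Recombinant wild-type p66/p51 HIV-1 RT was expressed in E. coli. The substrate was a 5′[32P]-labeled HIV-1 PPT RNA primer, extended at its 3′ end by five deoxynucleotides, hybridized to its DNA complement. Test compound was diluted from a 20 mM DMSO stock into reaction buffer and tested at 50 μM. Controls were no inhibitor and DMSO alone. PPT hydrolysis products were assessed qualitatively.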

HIV-1 RT DNA polymerase = HIV-1 RT DNA polymerase (Human immunodeficiency virus type 1 group M subtype B, UniProt P04585); experiment: DNA-dependent DNA polymerase activity of HIV-1 RT; format: biochemical; conditions: single concentration of 50 μM
HIV-2 RT DNA polymerase = HIV-2 RT DNA polymerase (Human immunodeficiency virus type 2 subtype A, UniProt P04584); experiment: DNA polymerase activity of HIV-2 RT; format: biochemical; conditions: 50 μM
HIV-1 infection = experiment: Cellular models of HIV-1 infection; format: cell-based

Sequence of HIV-2 RT-associated RNase H (P04584 613-1171 limits assumed): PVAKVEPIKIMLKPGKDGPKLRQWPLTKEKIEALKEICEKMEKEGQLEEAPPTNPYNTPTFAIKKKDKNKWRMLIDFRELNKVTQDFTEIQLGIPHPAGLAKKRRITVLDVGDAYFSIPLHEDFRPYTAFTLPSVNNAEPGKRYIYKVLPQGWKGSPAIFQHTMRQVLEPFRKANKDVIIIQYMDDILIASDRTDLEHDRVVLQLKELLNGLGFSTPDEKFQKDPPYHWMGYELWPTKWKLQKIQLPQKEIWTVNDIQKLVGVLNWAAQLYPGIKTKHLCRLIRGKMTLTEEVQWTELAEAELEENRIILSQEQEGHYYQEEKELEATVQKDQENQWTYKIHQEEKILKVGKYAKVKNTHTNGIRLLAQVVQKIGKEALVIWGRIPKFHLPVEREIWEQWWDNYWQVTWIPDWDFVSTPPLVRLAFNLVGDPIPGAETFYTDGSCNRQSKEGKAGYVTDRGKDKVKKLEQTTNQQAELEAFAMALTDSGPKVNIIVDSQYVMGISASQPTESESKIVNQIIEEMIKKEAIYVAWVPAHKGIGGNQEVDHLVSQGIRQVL
Sequence of HIV-2 RT-associated RNase H (P04584 613-1051 partner limits assumed): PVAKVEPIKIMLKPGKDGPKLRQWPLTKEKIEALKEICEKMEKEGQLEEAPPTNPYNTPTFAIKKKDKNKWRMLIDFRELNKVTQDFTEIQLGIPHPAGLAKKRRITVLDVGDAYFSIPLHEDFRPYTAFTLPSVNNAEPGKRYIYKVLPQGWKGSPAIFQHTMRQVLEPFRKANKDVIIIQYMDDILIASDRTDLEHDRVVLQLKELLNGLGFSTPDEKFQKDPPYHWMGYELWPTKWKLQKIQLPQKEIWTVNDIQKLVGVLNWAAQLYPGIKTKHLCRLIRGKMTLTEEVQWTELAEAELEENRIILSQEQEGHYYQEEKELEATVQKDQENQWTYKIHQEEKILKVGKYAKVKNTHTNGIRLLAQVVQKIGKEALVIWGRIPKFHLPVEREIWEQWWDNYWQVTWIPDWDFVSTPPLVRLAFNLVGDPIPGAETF
Sequence of HIV-2 RT DNA polymerase (P04584 613-1171 limits assumed): as the sequence (P04584 613-1171 limits assumed) above
Sequence of HIV-2 RT DNA polymerase (P04584 613-1051 partner limits assumed): as the sequence (P04584 613-1051 partner limits assumed) above

For `CC(C)c1ccc(O)c(=O)cc1` [γ-Thujaplicin, 2-hydroxy-5-1(methylethyl)-2,4,6-cycloheptatrien-1-one], which IC50 [1] is on record?
The IC50 was greater than 100 µM.

And the “IC50 HIV-1 RT” value [1]?
Its value is “failed to inhibit”.

What about the IC50 [2] of the same molecule?
The IC50 was greater than 100 µM.

What about the “IC50 HIV-2 RT” value [2] of the same molecule?
Its value is “failed to inhibit”.

And the IC50 (E.coli RNase HI; triplicate assays)?
The IC50 was greater than 100 µM.

And the IC50 (human RNase H)?
Its IC50 is 2 µM.

Which results are given for `CC(C)c1ccccc(=O)c1O` [α-Thujaplicin, 2-hydroxy-3-(1-methylethyl)-2,4,6-cycloheptatrien-1-one]?
IC50 [1]: 50 µM; IC50 [2]: 33 µM; IC50 (E.coli RNase HI; triplicate assays): > 100 µM; IC50 (human RNase H): 12 µM; binding to RNA/DNA hybrid substrate (12mer RNA/DNA hybrid): do not bind

What does the source list for `CC(C)=CCc1ccc(=O)c(O)cc1C(C)C` [Nootkatin, 2-hydroxy-5-(3-methyl-2-butenyl)-4-(1-methylethyl)-2,4,6-cycloheptatrien-1-one]?
IC50 [1]: > 100 µM; IC50 [2]: > 100 µM; IC50 (E.coli RNase HI; triplicate assays): > 100 µM; IC50 (human RNase H): 25 µM

Which IC50 [1] does the source give for `O=c1cccccc1O` [Tropolone, 2-hydroxy-2,4,6-cycloheptatrien-1-one] here?
Its IC50 is greater than 100 µM.

What about the IC50 [2] of the same molecule?
The IC50 was greater than 100 µM.

What about the IC50 (E.coli RNase HI; triplicate assays) of the same molecule?
Its IC50 is greater than 100 µM.

And the IC50 (human RNase H)?
Its IC50 is 3 µM.

With `CC(C)c1ccc(O)c(=O)c(O)c1` [β-Thujaplicinol, 2,7-dihydroxy-4-1(methylethyl)-2,4,6-cycloheptatrien-1-one] as the molecule, how does the Ki [1] read?
Its Ki is 200 ± 70 nM.

And the IC50 [1]?
The IC50 was 0.2 µM and 0.21 µM.

And the “mode of inhibition of HIV-1 RT/RNase H” value ([1]; non-linear fitting)?
The value was “mixed-type inhibition”.

What about the IC50 [2] of the same molecule?
Its IC50 is 0.77 µM.

And the “E.coli RNase H less sensitive than HIV-1 RNase H” value (E.coli RNase HI)?
The value was roughly 250 fold.

What about the IC50 (E.coli RNase HI; triplicate assays) of the same molecule?
The IC50 was ~50 µM and 50 µM.

And the “inhibition of PPT processing” value [3]?
Its value is “almost complete inhibition”.

And the “inhibition of DNA-dependent DNA polymerase activity of HIV-1 RT” value (HIV-1 RT DNA polymerase)?
Its value is “failed to inhibit; also recorded: without affecting; also recorded: do not inhibit; also recorded: unaffected”.

What about the “inhibition of DNA polymerase activity of HIV-2 RT” value (HIV-2 RT DNA polymerase) of the same molecule?
The value was “without affecting; also recorded: unaffected”.

And the “binding to RNA/DNA hybrid substrate” value (12mer RNA/DNA hybrid)?
Its value is “do not bind”.

What about the “activity in cellular models of HIV-1 infection” value (HIV-1 infection) of the same molecule?
The value was “inactive”.

For `CC[n+]1c(-c2ccccc2)c2cc(N)ccc2c2ccc(N)cc21` [ethidium bromide, reference compound], which Kd (12mer RNA/DNA hybrid; read-out: Kd for intercalation into RNA/DNA hybrid, 25°C) is on record?
Its Kd is roughly 1500 nM.

Which IC50 [1] does the source give for `CC(C)c1cccc(=O)c(O)c1` [β-Thujaplicin, 2-hydroxy-4-(1-methylethyl)-2,4,6-cycloheptatrien-1-one] here?
Its IC50 is greater than 100 µM.

What about the “IC50 HIV-1 RT” value [1] of the same molecule?
The value was “completely inactive”.

And the IC50 [2]?
Its IC50 is greater than 100 µM.

And the “IC50 HIV-2 RT” value [2]?
Its value is “completely inactive”.

What about the IC50 (E.coli RNase HI; triplicate assays) of the same molecule?
Its IC50 is greater than 100 µM.

What about the “IC50 E.c. Rnase H” value (E.coli RNase HI; triplicate assays) of the same molecule?
The value was “completely inactive”.

And the IC50 (human RNase H)?
Its IC50 is greater than 100 µM.

What about the “IC50 Hu Rnase H” value (human RNase H; triplicate assays) of the same molecule?
Its value is “completely inactive”.

And the “binding to RNA/DNA hybrid substrate” value (12mer RNA/DNA hybrid)?
The value was “do not bind”.

— PMC552956 (Nucleic Acids Research, 2005)
